Here are results for 1 compound from ChEMBL document CHEMBL3421533, “The Discovery of Orally Bioavailable Tyrosine Threonine Kinase (TTK) Inhibitors: 3-(4-(heterocyclyl)phenyl)-1H-indazole-5-carboxamides as Anticancer Agents” (J Med Chem, 2015).

Molecules are shown by their SMILES.

Broadly, the GI50 is the concentration at which growth is held to half of that of the control. A high value points to lower sensitivity of the cells. In general, IC50 refers to the concentration that inhibits the measured activity by half. Lower therefore signals greater potency in that assay. For orientation: half-life means the time needed for the level to fall by half in the phase considered. High values mean slow decline, low ones rapid decline. By AUC(0-inf) is commonly meant total exposure, with the tail of the curve extrapolated. Lower therefore signals less exposure. In general, EC50 refers to the concentration giving half of the maximal effect. One may read the bioavailability as the share of a dose that reaches the circulation, judged against a reference dose that is usually intravenous. Higher therefore signals good availability.

In data set [1] the test system is MCF7. Description: Cytotoxicity against human MCF7 cells after 5 days by sulforhodamine B assay. The class given is functional. Particulars: MCF7, 120 h. The method, boiled down:
(§1)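 Cancer lines were seeded at 800–6000 cells per well according to growth rate, 24 h before compound overlay. After culture, cells were fixed in situ and stained with sulforhodamine B. GI50 values were derived by curve fitting.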
(In general: Sulforhodamine B stains cellular protein and so reports cell mass.)

For data set [2], the system named is MDA-MB-468. Description: Antitumor activity against human MDA-MB-468 cells xenografted in CB-17 SCID mouse assessed as tumor growth inhibition at 30 mg/kg, po qd administered for 21 days measured 3 times per week during compound dosing relative to vehicle-treated control. The class given is functional. To be noted: MDA-MB-468, 504 h, read-out: TGI. The method, boiled down: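 Groups (n = 5) were randomized at a mean tumor volume of 80–120 mm³. Oral daily dosing for 21 days in 10% NMP/40% PEG400/50% DI water, top dose 30 mg/kg. Tumors were measured three times weekly, volume x²y/2, and TGI was computed against vehicle.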
(Xenograft models place foreign cells or tissue in a host animal.)

Data set [3] in a line: Cytotoxicity against human OV90 cells after 5 days by sulforhodamine B assay. Particulars: OV-90, 120 h. It is filed as functional. Summed up: as §1
In data set [4] the target is Muscle, skeletal receptor tyrosine-protein kinase (Homo sapiens, UniProt O15146). Description: Inhibition of human MuSK by millipore radiometric assay. Summed up:
(§2)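 Radiometric profiling against a 278-kinase panel was done with ATP at Km. Half-maximal inhibitory concentrations were then determined for the kinases most inhibited.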

A short description of data set [5]: Cytotoxicity against human TOV21G cells after 5 days by sulforhodamine B assay. The class given is functional. Particulars: 120 h. The method, boiled down: as §1
Data set [6] has as its system SK-MEL-28. Description: Cytotoxicity against human SK-MEL-28 cells after 5 days by sulforhodamine B assay. It is filed as functional. To be noted: SK-MEL-28, 120 h. The method, boiled down:
as §1

The subject of data set [7] is COLO 205. Description: Cytotoxicity against human COLO205 cells after 5 days by sulforhodamine B assay. It is filed as functional. To be noted: COLO 205, 120 h. Summed up:
as §1

Data set [8] can be described thus: Half life in rat liver microsomes at 1 uM by LC-MS analysis. It is filed as ADME. Particulars: liver microsomes.
For data set [9], the system named is A549. Description: Cytotoxicity against human A549 cells after 5 days by sulforhodamine B assay. The class given is functional. Particulars: A549, 120 h. The method, boiled down: as §1
Data set [10] in a line: Half life in Sprague-Dawley rat at 1 mg/kg, iv by LC-MS/MS analysis. It is filed as ADME, organism-based. On the set-up: dose 1 mg/kg, route intravenous. To be noted: in vivo.
Data set [11] deals with Mus musculus. Description: Toxicity in po dosed CD-1 nude mouse assessed as signs of overt toxicity administered as qd for 21 days. Particulars: in vivo, 504 h. The class given is organism-based. Summed up:
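Female nude mice bearing subcutaneous tumors (80–120 mm³ at randomization) received vehicle (10% NMP/40% PEG400/50% water) or compound by daily oral dosing for 21 days. Doses were the MTD and ~2/3 MTD. Body weight and tumor volume were measured three times weekly. The MTD criterion (n = 3) was no body-weight loss over 20% and not moribund.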

The nature of data set [12]: AUCinfinity in Sprague-Dawley rat at 5 mg/kg, po by LC-MS/MS analysis. It is filed as ADME, organism-based. Also on record: time infinity, dose 5 mg/kg, route oral. Particulars: plasma.
Data set [13] concerns the target T1, Aurora kinase A (Homo sapiens, UniProt O14965).
T1 sequence (O14965 whole entry): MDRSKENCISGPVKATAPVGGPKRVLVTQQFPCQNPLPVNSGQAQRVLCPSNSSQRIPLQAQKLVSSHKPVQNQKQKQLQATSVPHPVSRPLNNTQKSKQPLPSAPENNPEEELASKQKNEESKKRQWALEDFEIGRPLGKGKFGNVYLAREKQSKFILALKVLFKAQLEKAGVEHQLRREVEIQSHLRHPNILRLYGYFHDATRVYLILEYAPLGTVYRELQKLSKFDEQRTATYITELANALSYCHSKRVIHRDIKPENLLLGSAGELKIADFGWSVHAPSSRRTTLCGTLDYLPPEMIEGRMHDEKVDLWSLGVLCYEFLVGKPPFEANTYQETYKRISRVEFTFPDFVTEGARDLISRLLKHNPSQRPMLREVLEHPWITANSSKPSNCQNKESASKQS
Description: Inhibition of AURKA (unknown origin) transfected in human HCT116 cells after 4 hrs by near infrared imager analysis. The class given is cell-based, HCT-116. Summed up: (§3)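 HCT116 cells transfected with wild-type TTK were arrested with nocodazole (200 ng/mL, 17 h). They were pretreated with MG132 (15 μM, 30 min), then exposed to compound or DMSO for 4 h. Blots were probed for phospho-TTK (Thr12/Ser15), phospho-Aurora A (Thr288)/B (Thr232), TTK and GAPDH. Bands were quantified by near-infrared imaging, and EC50 was fitted.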

Data set [14] concerns the target Aurora kinase B/Inner centromere protein (Homo sapiens, UniProt Q96GD4). Description: Inhibition of AURKB/INCENP (unknown origin) transfected in human HCT116 cells after 4 hrs by near infrared imager analysis. It is filed as cell-based, HCT-116. The method, boiled down: as §3
Data set [15] is described as follows: Cytotoxicity against human OVCAR3 cells after 5 days by sulforhodamine B assay. The class given is functional, OVCAR-3.
Data set [16] in a line: Antitumor activity against human HCT116 cells xenografted in athymic CD1 nude mouse assessed as tumor growth inhibition at 23 mg/kg, po qd administered for 21 days measured 3 times per week during compound dosing relative to vehicle-treated control. The class given is functional. To be noted: HCT-116, 504 h, read-out: TGI. Summed up:
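HCT116 cells (5 million) were injected subcutaneously into the right flank of 6–8 week old female athymic CD-1 nude mice. At a mean tumor volume of 80–120 mm³, mice were randomized (n = 8). Dosing was oral, daily for 21 days, in 10% NMP/40% PEG400/50% DI water, at the MTD and ~2/3 MTD. Tumors were measured three times weekly, volume x²y/2, and TGI was taken against vehicle.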

The target in data set [17] is Mitogen-activated protein kinase 1 (Homo sapiens, UniProt P28482). Description: Inhibition of human MAPK1 by millipore radiometric assay. The method, boiled down:
as §2

In data set [18] the target is Mast/stem cell growth factor receptor Kit (Homo sapiens, UniProt P10721, V560G). Description: Inhibition of human cKit V560G mutant by millipore radiometric assay. The method, boiled down: as §2
Data set [19] has as its system HCT-116. Description: Induction of chromosome segregation defect in human HCT116 cells assessed as anaphase and telophase cells with lagging chromosomes at 100 nM incubated for 6 hrs post double thymidine block by DAPI staining-based immunofluorescence microscopic analysis (reference value: 19 +/- 2%). The class given is functional.
The test system of data set [20] is SW-620. Description: Cytotoxicity against human SW620 cells after 5 days by sulforhodamine B assay. The class given is functional. Particulars: SW-620, 120 h. The method, boiled down: as §1
Data set [21] in a line: Antitumor activity against human HCT116 cells xenografted in athymic CD1 nude mouse assessed as tumor growth inhibition at 35 mg/kg, po qd administered for 21 days measured 3 times per week during compound dosing relative to vehicle-treated control. It is filed as functional. Particulars: HCT-116, 504 h, read-out: TGI. Summed up: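 HCT116 cells (5 million) were injected subcutaneously into the right flank of 6–8 week old female athymic CD-1 nude mice. At a mean tumor volume of 80–120 mm³, mice were randomized (n = 8). Tumors were measured three times weekly, volume x²y/2, and TGI was taken against vehicle.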

Data set [22] can be described thus: Plasma protein binding in mouse. The class given is ADME. To be noted: read-out: PPB (converted).
The nature of data set [23]: Oral bioavailability in dog. The class given is ADME, organism-based, Canis lupus familiaris. To be noted: in vivo.
Data set [24] has as its target Mitogen-activated protein kinase 10 (Homo sapiens, UniProt P53779). Description: Inhibition of human JNK3 by millipore radiometric assay. Summed up:
as §2

Chain of Mast/stem cell growth factor receptor Kit (P10721 26-976 V560G limits assumed): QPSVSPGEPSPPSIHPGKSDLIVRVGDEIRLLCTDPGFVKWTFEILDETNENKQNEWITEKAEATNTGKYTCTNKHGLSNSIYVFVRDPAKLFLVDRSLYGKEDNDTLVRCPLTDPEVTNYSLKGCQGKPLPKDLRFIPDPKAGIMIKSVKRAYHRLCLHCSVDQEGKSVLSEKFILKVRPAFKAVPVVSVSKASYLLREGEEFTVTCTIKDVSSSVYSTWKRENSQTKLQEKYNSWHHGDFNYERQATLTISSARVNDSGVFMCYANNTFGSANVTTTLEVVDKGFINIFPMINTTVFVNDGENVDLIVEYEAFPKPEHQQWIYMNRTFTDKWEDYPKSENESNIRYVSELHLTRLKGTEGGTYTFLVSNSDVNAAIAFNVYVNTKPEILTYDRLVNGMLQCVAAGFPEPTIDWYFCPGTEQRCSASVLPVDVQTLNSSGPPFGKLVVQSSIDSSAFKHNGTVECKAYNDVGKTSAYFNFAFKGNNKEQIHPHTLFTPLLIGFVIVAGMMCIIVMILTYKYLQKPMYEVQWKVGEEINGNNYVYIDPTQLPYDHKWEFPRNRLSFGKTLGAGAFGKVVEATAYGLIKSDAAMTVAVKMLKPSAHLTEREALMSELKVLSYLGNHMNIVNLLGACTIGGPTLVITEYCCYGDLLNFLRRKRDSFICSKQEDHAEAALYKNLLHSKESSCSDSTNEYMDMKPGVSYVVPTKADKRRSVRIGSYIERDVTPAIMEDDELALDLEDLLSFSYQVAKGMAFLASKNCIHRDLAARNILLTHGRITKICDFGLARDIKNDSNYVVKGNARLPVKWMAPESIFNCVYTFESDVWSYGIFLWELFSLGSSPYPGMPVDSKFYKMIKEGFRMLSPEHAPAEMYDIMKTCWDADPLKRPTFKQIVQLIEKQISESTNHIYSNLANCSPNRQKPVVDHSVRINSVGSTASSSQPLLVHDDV
Chain of Mitogen-activated protein kinase 10 (P53779 whole entry): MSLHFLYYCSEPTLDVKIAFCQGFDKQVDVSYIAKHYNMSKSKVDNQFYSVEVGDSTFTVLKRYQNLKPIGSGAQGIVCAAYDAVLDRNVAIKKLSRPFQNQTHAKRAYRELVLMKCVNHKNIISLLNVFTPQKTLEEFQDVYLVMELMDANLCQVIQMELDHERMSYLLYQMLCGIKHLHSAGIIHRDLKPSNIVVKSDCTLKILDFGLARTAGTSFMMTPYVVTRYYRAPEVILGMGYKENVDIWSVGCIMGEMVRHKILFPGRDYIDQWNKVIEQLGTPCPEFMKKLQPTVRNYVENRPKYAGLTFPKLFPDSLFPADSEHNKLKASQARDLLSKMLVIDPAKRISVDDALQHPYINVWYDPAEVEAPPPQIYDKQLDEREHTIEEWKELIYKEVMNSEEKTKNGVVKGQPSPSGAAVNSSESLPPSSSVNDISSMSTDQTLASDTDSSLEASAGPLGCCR
Chain of Aurora kinase B/Inner centromere protein (Q96GD4 whole entry): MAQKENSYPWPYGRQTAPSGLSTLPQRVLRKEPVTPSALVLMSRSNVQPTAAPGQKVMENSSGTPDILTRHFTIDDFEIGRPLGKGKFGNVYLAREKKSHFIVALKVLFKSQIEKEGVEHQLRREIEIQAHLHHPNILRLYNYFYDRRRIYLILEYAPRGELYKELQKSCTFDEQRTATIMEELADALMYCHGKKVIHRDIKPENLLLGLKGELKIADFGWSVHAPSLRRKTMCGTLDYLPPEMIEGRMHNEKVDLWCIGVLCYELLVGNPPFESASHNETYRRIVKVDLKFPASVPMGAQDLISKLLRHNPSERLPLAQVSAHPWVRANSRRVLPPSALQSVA
Chain of Aurora kinase B/Inner centromere protein (Q9NQS7 whole entry, further chain): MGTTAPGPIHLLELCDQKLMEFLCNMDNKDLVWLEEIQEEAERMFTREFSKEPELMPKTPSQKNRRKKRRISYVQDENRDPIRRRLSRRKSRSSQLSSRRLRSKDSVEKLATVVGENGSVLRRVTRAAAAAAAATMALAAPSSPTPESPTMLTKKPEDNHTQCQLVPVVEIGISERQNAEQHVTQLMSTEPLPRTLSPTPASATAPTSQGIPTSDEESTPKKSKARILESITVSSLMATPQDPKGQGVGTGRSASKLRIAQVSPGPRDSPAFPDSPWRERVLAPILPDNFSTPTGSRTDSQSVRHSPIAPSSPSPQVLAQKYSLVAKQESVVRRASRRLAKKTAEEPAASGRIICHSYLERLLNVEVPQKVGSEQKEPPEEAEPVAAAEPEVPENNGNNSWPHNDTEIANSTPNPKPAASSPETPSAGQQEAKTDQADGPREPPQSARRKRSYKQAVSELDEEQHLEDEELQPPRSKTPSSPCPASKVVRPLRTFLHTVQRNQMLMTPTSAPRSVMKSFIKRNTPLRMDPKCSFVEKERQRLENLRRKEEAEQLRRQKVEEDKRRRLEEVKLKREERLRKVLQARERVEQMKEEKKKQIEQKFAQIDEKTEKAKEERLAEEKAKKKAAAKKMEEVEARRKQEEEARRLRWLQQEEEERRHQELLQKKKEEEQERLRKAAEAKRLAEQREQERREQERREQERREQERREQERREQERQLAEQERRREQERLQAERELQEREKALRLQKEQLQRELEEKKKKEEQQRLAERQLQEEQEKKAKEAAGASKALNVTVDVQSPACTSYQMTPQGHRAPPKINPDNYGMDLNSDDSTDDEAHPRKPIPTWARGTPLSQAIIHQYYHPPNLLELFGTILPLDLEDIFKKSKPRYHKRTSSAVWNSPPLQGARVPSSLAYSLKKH
Chain of Mitogen-activated protein kinase 1 (P28482 whole entry): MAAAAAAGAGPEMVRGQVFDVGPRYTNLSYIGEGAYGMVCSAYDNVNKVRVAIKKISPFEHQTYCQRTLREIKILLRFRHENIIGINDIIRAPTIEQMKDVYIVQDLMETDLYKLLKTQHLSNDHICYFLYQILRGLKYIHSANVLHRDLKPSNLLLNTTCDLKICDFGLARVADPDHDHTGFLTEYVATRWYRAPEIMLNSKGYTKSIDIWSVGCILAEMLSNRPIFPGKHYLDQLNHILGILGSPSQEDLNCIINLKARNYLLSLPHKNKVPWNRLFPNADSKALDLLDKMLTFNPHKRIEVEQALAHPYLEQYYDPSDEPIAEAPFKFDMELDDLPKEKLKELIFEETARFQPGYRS
Chain of Muscle, skeletal receptor tyrosine-protein kinase (O15146 whole entry): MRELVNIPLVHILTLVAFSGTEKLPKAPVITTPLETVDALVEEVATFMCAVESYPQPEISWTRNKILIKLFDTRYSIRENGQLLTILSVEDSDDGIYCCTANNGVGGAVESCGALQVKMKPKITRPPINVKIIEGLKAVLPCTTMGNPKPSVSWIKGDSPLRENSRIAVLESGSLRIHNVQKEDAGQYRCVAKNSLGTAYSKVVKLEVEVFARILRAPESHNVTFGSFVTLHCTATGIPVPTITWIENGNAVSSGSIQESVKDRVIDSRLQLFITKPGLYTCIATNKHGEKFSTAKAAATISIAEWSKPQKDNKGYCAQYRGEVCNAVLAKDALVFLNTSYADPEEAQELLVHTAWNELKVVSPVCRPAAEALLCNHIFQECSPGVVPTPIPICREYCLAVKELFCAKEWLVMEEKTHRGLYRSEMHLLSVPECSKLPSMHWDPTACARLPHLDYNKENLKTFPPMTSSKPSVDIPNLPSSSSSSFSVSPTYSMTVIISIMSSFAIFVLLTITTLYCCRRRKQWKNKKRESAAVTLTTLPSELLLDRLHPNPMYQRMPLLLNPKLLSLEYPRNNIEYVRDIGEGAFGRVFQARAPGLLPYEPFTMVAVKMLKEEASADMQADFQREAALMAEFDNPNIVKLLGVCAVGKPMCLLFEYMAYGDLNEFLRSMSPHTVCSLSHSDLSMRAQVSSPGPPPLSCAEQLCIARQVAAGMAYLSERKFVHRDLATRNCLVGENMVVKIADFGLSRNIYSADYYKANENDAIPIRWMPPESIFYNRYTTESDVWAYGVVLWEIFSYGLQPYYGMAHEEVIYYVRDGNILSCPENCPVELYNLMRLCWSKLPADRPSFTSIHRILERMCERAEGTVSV

In the case of `O=C(N[C@@H](c1ccccn1)C1CC1)c1ccc2[nH]nc(-c3ccc(N4[C@H]5CC[C@H]4CC(O)C5)cc3)c2c1` (stereo in doubt; 75), the concentration for 50% growth inhibition (GI50) in data set [1] worked out at 15 nM; in [3] it was 30 nM; in [5], 16 nM; in data set [6], 210 nM; in [7], 60 nM; in data set [9], 24 nM. Besides, the values for the GI50 in [15] and in data set [20] were 80 nM and 30 nM, respectively. In addition, in data set [2], the inhibition in vivo at 30 mg/kg was 98%. In addition, the 50% inhibitory concentration (IC50) stood at 690 nM in data set [4], 320 nM in data set [17], 490 nM in [18] and 68 nM in [24]. This compound also gave a half-life at 1 µM in [8] of more than 60 min. In [10], this compound gave a half-life of 46.8 min. Also, the Activity entry in [11] is “Non-toxic”; in data set [19], 61%. Besides, the AUC(0-inf) in data set [12] was determined as 550 ng·h/mL. Further, the EC50 in data set [13] and in [14] was more than 6 µM throughout. Moreover, the inhibition in vivo at 23 mg/kg in data set [16] was 55%. In addition, the inhibition in vivo at 35 mg/kg in [21] is 77%. Moreover, in data set [22], the fraction unbound was 0.042. In addition, the bioavailability in [23] is 43%.
